Screening data deposited in PubChem by several laboratories.
In the library only some 11% were active in any assay of this set; here they are far more common.
Diaph act CS – diaphorase activation or chemical reduction counter-screen; Diaphorase/resazurin coupled assay, resorufin fluorescence, 16 min; hits give high values; 1 = vehicle wells, 0 = NADH-free wells; activation factor at 20 µM; 190,000 compounds, 0.005% hits; AID 1229;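 active = diaphorase activity raised at least twofold by the compound at 20 µM; inactive = activation factor below 2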
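Measured by – red resorufin fluorescence at 544/590 nm excitation/emission · Test system – Clostridium kluyveri diaphorase, purified enzyme · Incubation – reaction time 16 min, room temperature · Buffer or medium – 50 mM HEPES pH 7.4 with 4.542 mM MgCl2, 0.005% Tween 20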
Diaphorase inh – inhibits diaphorase or chemically oxidizes, flagging diaphorase assay artifacts; AID 1217; inhibition, % at 20 µM; 190,000 compounds, 0.69% hits; diaphorase resazurin-to-resorufin fluorescence, NADH, 16 min; bacterial (C. kluyveri) enzyme, not human;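 active = primary screen inhibition at 20 µM above a set limit, cut at about 50% in these data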
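material = Clostridium kluyveri diaphorase enzyme | amount = 0.14 U/mL diaphorase, enzyme working solution | schedule = incubation 16 min, room temperature | detection = fluorescence of resorufin formed from resazurin, Ex 544/Em 590 nm | benchmarks = positive control minus NADH, DMSO neutral control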
G6PDH counter – L. mesenteroides G6PDH inhibition counter-screen; Purified L. mesenteroides G6PDH, diaphorase/resazurin coupled fluorescence, 45 min; inhibition, % at 5 µM; 200,000 compounds, 0.12% hits
Lmaj promast – inhibitors of Leishmania major promastigote growth; Leishmania major promastigotes, resazurin fluorescence viability; inhibition, % at 10 µM; 200,000 compounds, 9% hits; AID 1063;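 also: promastigotes grown with compound for 44 hours at 28 °C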
WT yeast gro inh – growth inhibition of WT yeast, mitochondrial fusion screen; AID 1362; inhibition, % at 10 µM; 190,000 compounds, 2.1% hits; mitochondrial fusion phenotypic screen, WT strain; in the data active = inhibition above about 58%; tested in S. cerevisiae
Hits are given with their value; - = inactive. Rule as the data show it, unless noted: active = inhibition above about 50%; inactive = the rest.

SMILES	Diaph act CS	Diaphorase inh	G6PDH counter	Lmaj promast	WT yeast gro inh
CSc1sc2ccccc2[n+]1CCCS(=O)(=O)[O-]	-	-	-	-	-
Cc1cccc(N=N/C(=C\O)C(=O)c2ccc(Br)cc2)c1	-	-	-	-	96.5
CC(C)NC(=O)CSc1nc(N)c(NC(=O)c2ccccc2F)c(=O)[nH]1	-	-	-	-	-
CCC(C(=O)Nc1cc(C(=O)Nc2cc(C)ccn2)ccc1Cl)c1ccccc1 (centres undefined)	-	-	-	81.0	-
COc1cc(C(=O)O/N=C2/C=CC(=O)C(C)=C2C)cc(OC)c1OC	-	-	-	100	-
Cc1c(C2=CCN(S(=O)(=O)c3ccc(Br)cc3)CC2)c2ccccc2n1C	-	-	-	64	-
Nc1nc2ccccc2n1CCOc1ccccc1Cl	-	-	-	99.8	-
COC(=O)c1ccc(C(=O)OC)c(NC(=O)N2c3ccccc3Sc3ccccc32)c1	-	-	-	-	-
Cc1ccc(Nc2nc(N)c([N+](=O)[O-])c(N3CCOCC3)n2)cc1C	-	-	-	-	-
C=CCN(C(=O)CCC(=O)O)C1CC(=O)N(c2ccc(OCCC)cc2)C1=O (centres undefined)	-	-	-	-	-
C/C(=N/NC(N)=S)c1ccc(Br)s1	-	-	-	-	-
O=C(NCc1cccnc1)/C(=C\c1ccc(-c2ccc(Br)cc2)o1)S(=O)(=O)c1ccccc1	-	-	-	100	-
CS(=O)(=O)N(Cc1ccc(Cl)cc1)c1ccc(C(=O)N/N=C/c2cc3ccccc3nc2Cl)cc1	-	-	-	-	-
N=c1n(CC(=O)c2ccc([N+](=O)[O-])cc2)c2ccccc2n1Cc1ccc(Cl)cc1	-	-	-	100	-
COc1cc2c3c(c1)C1(C(=O)N3C(C)(C)C=C2C)C(C#N)=C(N)Oc2cc(O)ccc21 (centres undefined)	-	-	-	67.3	-
N#Cc1c(N)nc2c(c1-c1ccc3c(c1)OCO3)CCc1ccccc1-2	-	-	-	-	62
COC(=O)c1cn(C(=O)c2ccccc2F)nc1N	-	-	-	-	-
Cc1ccc(S(=O)(=O)N2CCC(=O)N(C(COCc3cccc(C(F)(F)F)c3)Cc3ccccc3)CC2)cc1 (centres undefined)	-	-	-	-	-
NNC(=O)c1ccc(COc2ccccc2)cc1	-	-	-	-	-
COc1ccccc1N=c1scc(-c2ccc3c(c2)NC(=O)CO3)n1CC1CCCO1 (centres undefined)	-	-	-	-	-
O=S(=O)(/C=C/c1ccccc1)N1CCN(Cc2ccc3c(c2)OCO3)CC1	-	-	-	85	-
O=C(CSc1nnc(-c2c[nH]c3ccccc23)o1)N(Cc1ccccc1)c1ccc(F)cc1	-	-	-	64.3	59.5
CS(=O)(=O)N(CC(=O)N1CCCCC1)c1cccc(F)c1	-	-	-	-	-
Cc1ccc(NC(=O)C2CCN(S(=O)(=O)c3ccc(F)cc3)CC2)cc1	-	-	-	99.4	-
CC(c1ccccc1)N1C(=O)NC(NC(=O)C(C)(C)C)(C(F)(F)F)C1=O (centres undefined)	-	-	-	52	-
SMILES	Diaph act CS	Diaphorase inh	G6PDH counter	Lmaj promast	WT yeast gro inh
CC(C)C(=O)OCc1cn(-c2ccc(Cl)c(Cl)c2)nn1	-	-	-	-	-
CCC(C)(C)NC(=O)C(c1ccc(F)cc1)N(Cc1ccco1)C(=O)c1cnccn1 (centres undefined)	-	-	-	-	-
COC(C(=O)Nc1c(F)cccc1F)c1ccccc1 (centres undefined)	-	-	-	-	-
CC[n+]1c(/C=C/Nc2ccccc2)sc2ccccc21	-	-	-	98.8	-
COc1ccc(CCN(Cc2ccccn2)C(=S)Nc2cccc(SC)c2)cc1OC	-	-	-	-	-
Cn1c2c(c(=O)n(C)c1=O)C1c3cc(Cl)ccc3OCC1CO2 (centres undefined)	-	-	-	-	-
O=C(CCOc1ccccc1)NCC(c1ccco1)N1CCCCC1 (centres undefined)	-	-	-	-	-
COc1ccc2c3c(cccc13)N(C)N=C2C	-	-	-	100	-
CC1CCN(c2nc(N3CCCCC3)nc(N3CCCCC3)n2)CC1	-	-	-	-	-
C/C(=N\NC(=O)Cn1c(-c2ccccn2)nc2ccccc21)c1cccc(O)c1	-	-	-	-	-
OC(COCc1ccccc1)CN1CCN(c2ccccc2)CC1 (centres undefined)	-	-	-	90.3	-
CCCOc1ccc([N+](=O)[O-])cc1C1NC(=S)NC(c2ccccc2)=C1C(=O)OCC (centres undefined)	-	-	-	100	-
COCCNC(=O)C1CCN(S(=O)(=O)c2ccccc2)CC1	-	-	-	-	-
